Source: ChEMBL document CHEMBL5260806, “Hydrogen peroxide activated quinone methide precursors with enhanced DNA cross-linking capability and cytotoxicity towards cancer cells” (Eur J Med Chem, 2017)
Calls of active or inactive are those of the source.

Experiments:
[1] = tested on: A549; assay: Anticancer activity against human A549 cells assessed as cell growth inhibition incubated for 48 hrs by sulforhodamine B assay; type: functional
Outline: (§1)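 NCI-60 screen: cell lines grown in RPMI 1640 with 5% FBS and 2 mM L-glutamine, plated in 96-well plates at 5,000–40,000 cells/well depending on doubling time. Each line has one single-dose arm at 10 µM and one dose-response arm giving GI50.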

[2] = tested on: TK-10; assay: Anticancer activity against human TK-10 cells assessed as cell growth inhibition at 10 uM incubated for 48 hrs by sulforhodamine B assay; type: functional; settings: read-out: GI
[3] = tested on: M14; assay: Anticancer activity against human M14 cells assessed as cell growth inhibition incubated for 48 hrs by sulforhodamine B assay; type: functional; outline: as §1
[4] = tested on: OVCAR-3; assay: Anticancer activity against human OVCAR-3 cells assessed as cell growth inhibition incubated for 48 hrs by sulforhodamine B assay; type: functional
Outline: (§2)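 NCI DTP 60-cell-line screen run at National Cancer Institute. Cells grown in RPMI 1640 with 5% fetal bovine serum and 2 mM L-glutamine, seeded at 5,000–40,000 cells/well depending on doubling time. Single-dose screen at 10 µM gives growth percentage; dose-response series gives GI50.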

[5] = tested on: KM12; assay: Anticancer activity against human KM12 cells assessed as cell growth inhibition incubated for 48 hrs by sulforhodamine B assay; type: functional; outline: as §1
[6] = tested on: TK-10; assay: Anticancer activity against human TK-10 cells assessed as cell growth inhibition incubated for 48 hrs by sulforhodamine B assay; type: functional
[7] = tested on: MDA-MB-435; assay: Anticancer activity against human MDA-MB-435 cells assessed as cell growth inhibition at 10 uM incubated for 48 hrs by sulforhodamine B assay; type: functional; settings: read-out: GI; outline: as §2
[8] = tested on: CLL cell; assay: Induction of DNA damage in chronic lymphocytic leukemia patient lymphocytes assessed as gamma-H2Ax phosphorylation at Ser139 residue at 10 uM after 24 hrs by FITC-staining based flow cytometry; type: functional; settings: Homo sapiens
Outline: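 Patient CLL lymphocytes, Ficoll-hypaque isolated, in RPMI with 10% autologous plasma, untreated or exposed to 10 µM for 24 h. Cells washed in PBS, fixed in ice-cold 70% ethanol and held at −20 °C. Then permeabilised, stained with FITC anti-H2AX Ser139 antibody and read by flow cytometry.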

[9] = tested on: IGROV-1; assay: Anticancer activity against human IGROV-1 cells assessed as cell growth inhibition incubated for 48 hrs by sulforhodamine B assay; type: functional; outline: as §1
[10] = tested on: OVCAR-5; assay: Anticancer activity against human OVCAR-5 cells assessed as cell growth inhibition incubated for 48 hrs by sulforhodamine B assay; type: functional; outline: as §2
[11] = tested on: T47D; assay: Anticancer activity against human T47D cells assessed as cell growth inhibition incubated for 48 hrs by sulforhodamine B assay; type: functional
[12] = tested on: OVCAR-4; assay: Anticancer activity against human OVCAR-4 cells assessed as cell growth inhibition at 10 uM incubated for 48 hrs by sulforhodamine B assay; type: functional; settings: read-out: GI; outline: as §2
[13] = tested on: MDA-MB-468; assay: Anticancer activity against human MDA-MB-468 cells assessed as cell growth inhibition incubated for 48 hrs by sulforhodamine B assay; type: functional; outline: as §2
[14] = tested on: SW-620; assay: Anticancer activity against human SW620 cells assessed as cell growth inhibition incubated for 48 hrs by sulforhodamine B assay; type: functional
[15] = tested on: UACC-257; assay: Anticancer activity against human UACC-257 cells assessed as cell growth inhibition at 10 uM incubated for 48 hrs by sulforhodamine B assay; type: functional; settings: read-out: GI
[16] = tested on: 786-0; assay: Anticancer activity against human 786-0 cells assessed as cell growth inhibition incubated for 48 hrs by sulforhodamine B assay; type: functional; outline: as §1
[17] = tested on: K562; assay: Anticancer activity against human K562 cells assessed as cell growth inhibition incubated for 48 hrs by sulforhodamine B assay; type: functional; outline: as §1
[18] = tested on: A549; assay: Anticancer activity against human A549 cells assessed as cell growth inhibition at 10 uM incubated for 48 hrs by sulforhodamine B assay; type: functional; settings: read-out: GI; outline: as §1
[19] = tested on: SF-268; assay: Anticancer activity against human SF-268 cells assessed as cell growth inhibition at 10 uM incubated for 48 hrs by sulforhodamine B assay; type: functional; settings: read-out: GI; outline: as §2
[20] = tested on: MCF7; assay: Anticancer activity against human MCF7 cells assessed as cell growth inhibition incubated for 48 hrs by sulforhodamine B assay; type: functional; outline: as §2
[21] = tested on: MDA-MB-468; assay: Anticancer activity against human MDA-MB-468 cells assessed as cell growth inhibition at 10 uM incubated for 48 hrs by sulforhodamine B assay; type: functional; settings: read-out: GI; outline: as §2
[22] = tested on: DNA; assay: Induction of [32P]-labeled 49-mer oligonucleotide duplex DNA 25 (unknown origin) interstrand cross-linking at 2 mM for 24 hrs without H2O2 by PAGE; type: functional
[23] = tested on: A498; assay: Anticancer activity against human A498 cells assessed inhibition of cell growth after 48 hrs by CellTiter-Glo luminescent assay; type: functional, cell-based; settings: A498, 48 h
Outline: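 Human tumour cells kept in RPMI 1640 with 5% FBS and 2 mM L-glutamine, seeded at 5,000–10,000 cells/well and left 2–3 h at 37°C, 5% CO2. Drugs taken from 20 mM DMSO stocks, serially halved ten times in DMSO, then added at 1:100 dilution. Cells exposed for 48 h at 37°C. Viability read by CellTiter-Glo luminescence after 10 min at room temperature.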

[24] = tested on: Malme-3M; assay: Anticancer activity against human Malme-3M cells assessed as cell growth inhibition at 10 uM incubated for 48 hrs by sulforhodamine B assay; type: functional; settings: read-out: GI; outline: as §2
[25] = tested on: SK-OV-3; assay: Anticancer activity against human SK-OV-3 cells assessed as cell growth inhibition incubated for 48 hrs by sulforhodamine B assay; type: functional
[26] = tested on: DU-145; assay: Anticancer activity against human DU-145 cells assessed as cell growth inhibition at 10 uM incubated for 48 hrs by sulforhodamine B assay; type: functional; settings: read-out: GI; outline: as §1
[27] = tested on: OVCAR-3; assay: Anticancer activity against human OVCAR-3 cells assessed as cell growth inhibition at 10 uM incubated for 48 hrs by sulforhodamine B assay; type: functional; settings: read-out: GI; outline: as §2
[28] = tested on: MDA-MB-231; assay: Anticancer activity against human MDA-MB-231 cells assessed as cell growth inhibition at 10 uM incubated for 48 hrs by sulforhodamine B assay; type: functional; settings: read-out: GI; outline: as §2
[29] = tested on: 786-0; assay: Anticancer activity against human 786-0 cells assessed inhibition of cell growth after 48 hrs by CellTiter-Glo luminescent assay; type: functional, cell-based; settings: 786-0, 48 h
Outline: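 Renal lines grown in RPMI 1640 with 5% FBS and 2 mM L-glutamine, plated at 5,000–10,000 cells/well in 384-well plates and held 2–3 h at 37 °C, 5% CO2. Compounds were made as 20 mM DMSO stocks, given as ten 2-fold serial dilutions diluted 1:100 into cells, and incubated 48 h. Read-out was CellTiter-Glo luminescence after 10 min at room temperature.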

[30] = tested on: SNB-75; assay: Anticancer activity against human SNB-75 cells assessed as cell growth inhibition incubated for 48 hrs by sulforhodamine B assay; type: functional
[31] = tested on: SN12C; assay: Anticancer activity against human SN12C cells assessed inhibition of cell growth after 48 hrs by CellTiter-Glo luminescent assay; type: functional, cell-based
Outline: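 Renal lines grown in RPMI 1640 with 5% FBS and 2 mM L-glutamine, seeded into 384-well plates at 5,000–10,000 cells/well, held 2–3 h at 37 °C, 5% CO2. DMSO stocks (20 mM) serially halved ten times and added at 1:100. Cells exposed 48 h at 37 °C; CellTiter-Glo added, 10 min at room temperature, luminescence read.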

[32] = tested on: CAKI-1; assay: Anticancer activity against human CAKI-1 cells assessed as cell growth inhibition at 10 uM incubated for 48 hrs by sulforhodamine B assay; type: functional; settings: read-out: GI; outline: as §1

COc1cc(CBr)c(B2OC(C)(C)C(C)(C)O2)c(CBr)c1
2000 nM: GI50 [1] | GI50 [3] | GI50 [4] | GI50 [5] | GI50 [6] | GI50 [9] | GI50 [10] | GI50 [11] | GI50 [13] | GI50 [14] | GI50 [16] | GI50 [17] | GI50 [20] | GI50 [25] | GI50 [30]
10800 nM: IC50 [29]
18600 nM: IC50 [31]
18100 nM: IC50 [23]
active: Activity [8]
< 50%: inhibition of growth at 10 µM [2] | inhibition of growth at 10 µM [7] | inhibition of growth at 10 µM [12] | inhibition of growth at 10 µM [15] | inhibition of growth at 10 µM [18] | inhibition of growth at 10 µM [19] | inhibition of growth at 10 µM [21] | inhibition of growth at 10 µM [24] | inhibition of growth at 10 µM [26] | inhibition of growth at 10 µM [27] | inhibition of growth at 10 µM [28] | inhibition of growth at 10 µM [32]
0%: Activity [22]
